Results as given in ChEMBL document CHEMBL4715736, “Identification of anticancer agents based on the thieno[2,3-b]pyridine and 1H-pyrazole molecular scaffolds” (2016).

Assays:
Type in all cases: functional
Conditions in all cases: read-out: Activity
[1] = system: DU-145; assay: Growth inhibition of human DU-145 cells assessed as cell growth at 10 uM incubated for 48 hrs by sulforhodamine B assay relative to control
Method in brief: (§1)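 NCI Developmental Therapeutics Program NCI60 panel. Compounds that were active in the 10 µM one-dose screen went on to dose–response testing. Growth at each concentration is expressed relative to untreated control (100%). GI50 (concentration giving 50% of maximal inhibition of proliferation) and TGI (concentration giving total growth inhibition) were derived from the curves.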

[2] = system: NCI-H322M; assay: Growth inhibition of human NCI-H322M cells assessed as cell growth at 10 uM incubated for 48 hrs by sulforhodamine B assay relative to control
Method in brief: (§2)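 Submitted to the NCI Developmental Therapeutics Program for the NCI60 human tumour cell line panel. First screen at a single 10 µM concentration. Read-out is growth relative to untreated control cells set at 100%.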

[3] = system: HCT-116; assay: Growth inhibition of human HCT-116 cells assessed as cell growth at 10 uM incubated for 48 hrs by sulforhodamine B assay relative to control; method in brief: as §2
[4] = system: SF-295; assay: Growth inhibition of human SF-295 cells assessed as cell growth at 10 uM incubated for 48 hrs by sulforhodamine B assay relative to control
Method in brief: (§3)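 Run by the NCI Developmental Therapeutics Program as part of its 60-line human tumour panel. Each compound tested at a single 10 µM dose. Growth expressed as % relative to untreated control cells (100%).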

[5] = system: T47D; assay: Growth inhibition of human T47D cells assessed as cell growth at 10 uM incubated for 48 hrs by sulforhodamine B assay relative to control; method in brief: as §3
[6] = system: NCI-H226; assay: Growth inhibition of human NCI-H226 cells assessed as cell growth at 10 uM incubated for 48 hrs by sulforhodamine B assay relative to control; method in brief: as §2
[7] = system: SW-620; assay: Growth inhibition of human SW-620 cells assessed as cell growth at 10 uM incubated for 48 hrs by sulforhodamine B assay relative to control; method in brief: as §3
[8] = system: LOX IMVI; assay: Growth inhibition of human LOX IMVI cells assessed as cell growth at 10 uM incubated for 48 hrs by sulforhodamine B assay relative to control; method in brief: as §2
[9] = system: UO-31; assay: Growth inhibition of human UO-31 cells assessed as cell growth at 10 uM incubated for 48 hrs by sulforhodamine B assay relative to control; method in brief: as §3
[10] = system: RPMI-8226; assay: Growth inhibition of human RPMI-8226 cells assessed as cell growth at 10 uM incubated for 48 hrs by sulforhodamine B assay relative to control; method in brief: as §3
[11] = system: SK-MEL-28; assay: Growth inhibition of human SK-MEL-28 cells assessed as cell growth at 10 uM incubated for 48 hrs by sulforhodamine B assay relative to control; method in brief: as §3
[12] = system: ACHN; assay: Growth inhibition of human ACHN cells assessed as cell growth at 10 uM incubated for 48 hrs by sulforhodamine B assay relative to control
Method in brief: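 NCI Developmental Therapeutics Program NCI60 human tumour cell line panel, one-dose primary screen with every compound at 10 µM. Growth is expressed as % of untreated control cells (100%).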

[13] = system: MCF7; assay: Growth inhibition of human MCF7 cells assessed as cell growth at 10 uM incubated for 48 hrs by sulforhodamine B assay relative to control; method in brief: as §2
[14] = system: OVCAR-5; assay: Growth inhibition of human OVCAR-5 cells assessed as cell growth at 10 uM incubated for 48 hrs by sulforhodamine B assay relative to control; method in brief: as §3
[15] = system: HCC 2998; assay: Growth inhibition of human HCC 2998 cells assessed as cell growth at 10 uM incubated for 48 hrs by sulforhodamine B assay relative to control; method in brief: as §1
[16] = system: MDA-MB-468; assay: Growth inhibition of human MDA-MB-468 cells assessed as cell growth at 10 uM incubated for 48 hrs by sulforhodamine B assay relative to control; method in brief: as §2
[17] = system: Hs-578T; assay: Growth inhibition of human Hs-578T cells assessed as cell growth at 10 uM incubated for 48 hrs by sulforhodamine B assay relative to control; method in brief: as §2
[18] = system: PC-3; assay: Growth inhibition of human PC-3 cells assessed as cell growth at 10 uM incubated for 48 hrs by sulforhodamine B assay relative to control; method in brief: as §3
[19] = system: MDA-MB-435; assay: Growth inhibition of human MDA-MB-435 cells assessed as cell growth at 10 uM incubated for 48 hrs by sulforhodamine B assay relative to control; method in brief: as §2
[20] = system: SN12C; assay: Growth inhibition of human SN12C cells assessed as cell growth at 10 uM incubated for 48 hrs by sulforhodamine B assay relative to control; method in brief: as §3
[21] = system: SF-539; assay: Growth inhibition of human SF-539 cells assessed as cell growth at 10 uM incubated for 48 hrs by sulforhodamine B assay relative to control; method in brief: as §3
[22] = system: OVCAR-4; assay: Growth inhibition of human OVCAR-4 cells assessed as cell growth at 10 uM incubated for 48 hrs by sulforhodamine B assay relative to control; method in brief: as §3
[23] = system: SK-MEL-5; assay: Growth inhibition of human SK-MEL-5 cells assessed as cell growth at 10 uM incubated for 48 hrs by sulforhodamine B assay relative to control; method in brief: as §3
[24] = system: Malme-3M; assay: Growth inhibition of human Malme-3M cells assessed as cell growth at 10 uM incubated for 48 hrs by sulforhodamine B assay relative to control; method in brief: as §2
[25] = system: HL-60(TB); assay: Growth inhibition of human HL-60(TB) cells assessed as cell growth at 10 uM incubated for 48 hrs by sulforhodamine B assay relative to control
Method in brief: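 Screened by the NCI Developmental Therapeutics Program on its panel of 60 human tumour cell lines. Compounds were first tested at a single 10 µM dose, and compounds active there went to dose-response curves. Growth is expressed relative to untreated control (100%). GI50 (50% of maximal proliferation inhibition) and TGI (total growth inhibition) were derived from the dose-response data.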

[26] = system: KM12; assay: Growth inhibition of human KM12 cells assessed as cell growth at 10 uM incubated for 48 hrs by sulforhodamine B assay relative to control; method in brief: as §2
[27] = system: 786-0; assay: Growth inhibition of human 786-0 cells assessed as cell growth at 10 uM incubated for 48 hrs by sulforhodamine B assay relative to control; method in brief: as §1
[28] = system: MOLT-4; assay: Growth inhibition of human MOLT-4 cells assessed as cell growth at 10 uM incubated for 48 hrs by sulforhodamine B assay relative to control; method in brief: as §2
[29] = system: NCI-H460; assay: Growth inhibition of human NCI-H460 cells assessed as cell growth at 10 uM incubated for 48 hrs by sulforhodamine B assay relative to control; method in brief: as §2
[30] = system: RXF 393; assay: Growth inhibition of human RXF 393 cells assessed as cell growth at 10 uM incubated for 48 hrs by sulforhodamine B assay relative to control; method in brief: as §3
[31] = system: SR; assay: Growth inhibition of human SR cells assessed as cell growth at 10 uM incubated for 48 hrs by sulforhodamine B assay relative to control; method in brief: as §3
[32] = system: NCI/ADR-RES; assay: Growth inhibition of human NCI/ADR-RES cells assessed as cell growth at 10 uM incubated for 48 hrs by sulforhodamine B assay relative to control; method in brief: as §2
[33] = system: OVCAR-3; assay: Growth inhibition of human OVCAR-3 cells assessed as cell growth at 10 uM incubated for 48 hrs by sulforhodamine B assay relative to control; method in brief: as §3

Structure (SMILES)	growth at 10 µM [1]	growth at 10 µM [2]	growth at 10 µM [3]	growth at 10 µM [4]	growth at 10 µM [5]	growth at 10 µM [6]	growth at 10 µM [7]	growth at 10 µM [8]	growth at 10 µM [9]	growth at 10 µM [10]	growth at 10 µM [11]	growth at 10 µM [12]	growth at 10 µM [13]	growth at 10 µM [14]	growth at 10 µM [15]	growth at 10 µM [17]	growth at 10 µM [18]	growth at 10 µM [19]	growth at 10 µM [20]	growth at 10 µM [21]	other results
CCOc1ccc(-c2cc(N)n(S(=O)(=O)c3ccc(OC)cc3)n2)cc1	110%	102%	96%	115%	96.4%	97.7%	110%	105%	91.2%	94.1%	103%	102%	88.2%	107%	112%	99.7%	88.6%	101%	85.5%	98.4%	growth at 10 µM [16]: 87.4%; growth at 10 µM [22]: 103%; growth at 10 µM [23]: 97.5%; growth at 10 µM [24]: 114%; growth at 10 µM [25]: 126%; growth at 10 µM [26]: 123%; growth at 10 µM [27]: 108%; growth at 10 µM [28]: 85.2%; growth at 10 µM [29]: 98.8%; growth at 10 µM [30]: 95.9%; growth at 10 µM [31]: 116%; growth at 10 µM [32]: 103%
Cc1ccc(S(=O)(=O)n2ccc(-c3ccc(OCCCF)cc3)n2)cc1	99.3%	93.7%	86.1%	83.7%	72.9%	77.6%	103%	92.5%	66.4%	72.8%	85%	97.4%	78.3%	110%	93.9%	109%	73.5%	91.3%	80.2%	95.2%	growth at 10 µM [16]: 44.4%; growth at 10 µM [22]: 73.2%; growth at 10 µM [23]: 73.5%; growth at 10 µM [24]: 101%; growth at 10 µM [25]: 107%; growth at 10 µM [26]: 95%; growth at 10 µM [27]: 89.6%; growth at 10 µM [28]: 73.2%; growth at 10 µM [29]: 89.6%; growth at 10 µM [30]: 91.8%; growth at 10 µM [31]: 67.4%; growth at 10 µM [32]: 77.1%
O=S(=O)(c1ccccc1)n1ccc(-c2ccc3c(c2)CCO3)n1	95%	91.4%	89.1%	83.3%	68.8%	64.6%	93.7%	85.2%	51%	62.5%	86.2%	78.4%	83.2%	103%	90.8%	102%	84.2%	104%	67.9%	86.7%	growth at 10 µM [16]: 42.4%; growth at 10 µM [22]: 70.1%; growth at 10 µM [23]: 70.2%; growth at 10 µM [24]: 94%; growth at 10 µM [25]: 109%; growth at 10 µM [26]: 91.9%; growth at 10 µM [27]: 90.3%; growth at 10 µM [28]: 85.6%; growth at 10 µM [29]: 87.3%; growth at 10 µM [30]: 82.9%; growth at 10 µM [31]: 73.3%; growth at 10 µM [32]: 76%
Cc1cccc(NC(=O)c2sc3nc4c(cc3c2N)C(=O)CCC4)c1	6%	37.2%	20%	7%	29%	43%	21%	24%	41.2%	22%	34%	25%	16%	32%	25%	-7%	20%	-65%	35%	-61%	growth at 10 µM [33]: -22%; growth at 10 µM [22]: 21%; growth at 10 µM [23]: 6%; growth at 10 µM [24]: 14%; growth at 10 µM [26]: 13%; growth at 10 µM [27]: 15%; growth at 10 µM [28]: 42%; growth at 10 µM [29]: 5%; growth at 10 µM [30]: -10%; growth at 10 µM [32]: 5%
